Compound activity deposited in PubChem by several laboratories.
LEDGF integ inh = blocks HIV-1 LEDGF/p75-dependent DNA integration; TR-FRET IN-LEDGF/p75 DNA integration, Eu/Cy5; inhibition, % at 3.7 µM; 370,000 tested, 0.64% active; AID 743269;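 active = inhibition above the screen-wide mean plus 3 SD, cut at about 13% in these data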;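 also: signal is the Cy5 over europium emission ratio at 671 and 618 nm; 0% = plate median of compound wells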
Casp6 inh = caspase-6 (human) enzyme inhibition; P55212; purified caspase-6, Z-VEID-R110 cleavage fluorescence; inhibition, % at 12.5 µM; 350,000 tested, 0.53% active; AID 686996;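 active = mean inhibition across replicates at least about 35%, with every replicate also reaching that limit, limit read from the data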;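 also: 0% = median of neutral control wells and 100% = no fluorescence left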
ASAP1 GAP inh = blocks human ASAP1-stimulated Arf1 GTP hydrolysis; Q9ULH1; GDP FP detection; inhibition, % at 16.5 µM; 360,000 tested, 0.19% active; AID 624377;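 also: 0% = vehicle with enzyme and substrate and 100% = no enzyme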
Target sequence (Q9ULH1 325-724 limits assumed): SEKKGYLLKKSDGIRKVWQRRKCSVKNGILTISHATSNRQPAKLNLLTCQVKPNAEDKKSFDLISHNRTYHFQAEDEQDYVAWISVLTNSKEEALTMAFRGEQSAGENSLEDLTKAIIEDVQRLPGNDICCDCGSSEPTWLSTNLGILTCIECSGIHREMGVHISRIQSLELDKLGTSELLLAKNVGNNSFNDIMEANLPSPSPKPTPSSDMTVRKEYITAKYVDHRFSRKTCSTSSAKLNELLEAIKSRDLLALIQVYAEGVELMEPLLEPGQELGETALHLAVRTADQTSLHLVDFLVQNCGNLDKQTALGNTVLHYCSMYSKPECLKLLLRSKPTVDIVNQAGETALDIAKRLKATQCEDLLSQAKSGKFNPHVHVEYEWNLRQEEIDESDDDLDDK
ARFGAP1 inhibitor = inhibits rat ARF GTPase activating protein 1; Arfgap1-stimulated ARF1 GTP hydrolysis, GDP FP detection; inhibition, % at 16.5 µM; 360,000 tested, 0.26% active; AID 651572; Q62848;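 active = inhibition above a per-plate limit, mean inhibition of low control wells plus 3 SD, cut at about 25% in these data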;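 also: 0% = DMSO wells with enzyme and 100% = wells lacking Arfgap1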
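system = rat Arfgap1 catalytic domain, aa 1-136 | technique = FP, GDP Alexa 633 tracer displaced from anti-GDP antibody, 620/688 nm | compound = one concentration, 16.5 µM, DMSO 1.26% | medium = HEPES-based buffer, pH 7.5 | timing = compound-enzyme preincubation 20 min, reaction 120 min, detection 60 min, 25 °C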
TDP2 absorb = blocks human TDP2 phosphodiesterase activity. inhibition, % at 12.8 µM. 370,000 tested, 0.34% active. recombinant TDP2, T5PNP hydrolysis, p-nitrophenol absorbance 415 nm. AID 720702;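 active = inhibition above the mean of all tested compounds plus 3 SD, set per campaign, cut at about 25% in these data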;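 also: 0% = DMSO with enzyme and 100% = buffer with substrate but no TDP2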
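System – recombinant human TDP2 · Amount – 120 nM TDP2 per well · Buffer or medium – Mg2+-containing Tris-HCl buffer, pH 7.5 · Reagent – T5PNP substrate, 5 mM · Dosing – 12.8 µM single point, 1% DMSO · Incubation – 2 h at 37 °C · Measured by – epi absorbance · Read-out basis – percent inhibition · Benchmarks – high control without enzyme, low control DMSO plus TDP2 · Repeats – singlicate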
TDP2 confirm = confirmation of human TDP2 inhibitors. shares compounds with TDP2 absorb. recombinant human TDP2, absorbance read-out. inhibition, % at 12.8 µM. 1,100 tested, 22% active. AID 743263;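 also: 0% = vehicle with enzyme and 100% = no enzyme buffer only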
The depositor's hits bear a star; . = no result shown. Most compounds without a hit are left out; they make up all but 1.3% or so of the library. Rule as the data show it, unless noted: active = inhibition above about 25%; inactive = the rest.

SMILES	LEDGF integ inh	Casp6 inh	ASAP1 GAP inh	ARFGAP1 inhibitor	TDP2 absorb	TDP2 confirm
O=C(O)c1cccc(NC2=C(N3CCOCC3)C(=O)c3ccccc3C2=O)c1	1	11	19	21	37*	51*
CN(CCOc1ccccc1)CC(=O)Nc1cccc(Br)c1	-4	10	4	4	32*	11
O=C(NCc1ccc2c(c1)OCO2)C(=O)NCC1OCCN1S(=O)(=O)c1ccc(Cl)cc1 (stereo unspecified)	-1	0	7	-4	37*	1
CCCCn1c(NC(=O)c2ccccc2Cl)c(C#N)c2nc3ccccc3nc21	6	.	21	8	38*	72*
COCC(C)n1c(C)cc(C(=O)COC(=O)CCc2nc3ccccc3c(=O)[nH]2)c1C (stereo unspecified)	0	-4	-4	0	31*	11
CCC(C)N1CCN(S(=O)(=O)c2ccc3ccccc3c2)CC1 (stereo unspecified)	1	1	-7	1	32*	6
O=C(Nc1c(-c2ccccc2)[nH][nH]c1=O)c1ccc(Br)cc1	4	9	0	2	33*	16
O=C(C1=C(O)C(=O)N(CC2CCCO2)C1c1cccc(O)c1)c1ccco1 (stereo unspecified)	4	8	4	7	27*	10
CC1=NN(c2ccc(Cl)c(C(=O)O)c2)C(=O)C1	6	82*	-7	17	44*	6
CCCc1nnc(NC(=O)CCC(=O)N2CCCCC2)s1	-2	5	-2	-3	26*	-6
COC(CNc1ccc([N+](=O)[O-])c(NCC(OC)OC)c1C#N)OC	0	-1	-1	3	-5	.
Cc1cc(NC(=O)c2ccc(NC(=O)C3CC3)cc2)no1	4	1	8	-2	-2	.
N#C/C(=C/c1cc(Cl)c(O)c(Cl)c1)C(=O)N1CCCCC1	-4	1	-8	-6	5	.
O=C(O)c1ccc(NC2=C(n3nnc4ccccc43)C(=O)c3ccccc3C2=O)cc1	13	83*	9	14	34*	41*
O=C(OC[C@@H]1[C@H]2c3ccccc3OC1(CO)N=C1SCC(=O)N12)c1ccccc1	.	0	.	.	.	.
CC1(N2CCCCC2)C(=O)c2ccccc2C1=O	1	-2	-11	3	62*	2
Cc1ccc2c(c1)C1CN(C)CCC1N2C(=O)COc1ccc(N(C)C(=O)c2ccccc2)cc1 (stereo unspecified)	7	-6	1	2	-15	.
COc1cc(C(=S)N2CCCCC2)ccc1OCC(=O)N1CCCC1	-3	.	-21	-1	5	.
O=C(Nc1ccc(S(=O)(=O)N2CCCCC2)cc1)C1CC(=O)N(c2ccc(Cl)cc2)C1 (stereo unspecified)	-1	-2	-6	0	25*	-6
Cc1cccc(OC(C)C(=O)Nc2cc(S(=O)(=O)N3CCCCC3)ccc2C)c1 (stereo unspecified)	1	2	3	-1	-3	.
COc1ccc(NC(=O)N(C)C[C@H]2Oc3ccc(NC(=O)Nc4ccccc4)cc3C(=O)N([C@@H](C)CO)C[C@H]2C)cc1	.	-1	.	.	.	.
O=C(COC(=O)c1nc(Cl)ccc1Cl)c1ccccc1Cl	1	3	1	-3	29*	0
CCOC(=O)C1=C(C)NC2(O)c3ccccc3C(=O)C12O (stereo unspecified)	7	.	-1	-3	47*	25*
OC(CNCc1ccc(Cl)cc1)COc1ccccc1 (stereo unspecified)	2	-5	3	10	25*	-2
CC(=O)N(C1=C(Cl)C(=O)c2ccccc2C1=O)C1CCCCC1	11	17	10	9	57*	47*
COCC(=O)Nc1ccc2c(c1)C(=O)N(C)[C@@H]1CC[C@@H](CC(=O)Nc3ccccc3)O[C@@H]1CO2	.	1	.	.	.	.
O=C(/C=C/c1cccc([N+](=O)[O-])c1)NCCN1C(=O)S/C(=C\c2cccnc2)C1=O	1	-1	2	0	25*	-3
CN(C)N1C(N)=C(C#N)C(c2ccc3c(c2)OCO3)C2=C1CC(C)(C)CC2=O (stereo unspecified)	0	4	-8	-6	7	.
